From ChEMBL document CHEMBL3046215, “Aliphatic ketones from Ruta chalepensis (Rutaceae) induce paralysis on root knot nematodes” (J Agric Food Chem, 2011)
Converted amounts (≈) assume the structure as drawn.

How the values were obtained:
Format in all cases: functional, organism-based
Meloidogyne incognita [1] = test: Nematicidal activity against second-stage juvenile Meloidogyne incognita (root-knot nematode) assessed as paralysis measured after 1 hr
Outline: (§1)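 Compounds diluted from ethanol stocks into water with Tween 20 (final ≤1% ethanol, ≤0.3% Tween). Motile vs paralyzed scored microscopically; Schneider-Orelli correction for water-control paralysis; EC50 by log-logistic regression; six replicates, two experiments.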

Meloidogyne javanica [2] = test: Nematicidal activity against second-stage juvenile Meloidogyne javanica (root-knot nematode) assessed as paralysis measured after 1 day; details: 24 h; outline: as §1
Meloidogyne javanica [3] = test: Nematicidal activity against second-stage juvenile Meloidogyne javanica (root-knot nematode) assessed as paralysis measured after 1 hr; outline: as §1
Meloidogyne incognita [4] = test: Nematicidal activity against second-stage juvenile Meloidogyne incognita (root-knot nematode) assessed as paralysis measured after 1 day; details: 24 h; outline: as §1

Row | SMILES | EC50 (Meloidogyne incognita [1]) | EC50 (Meloidogyne javanica [2]) | EC50 (Meloidogyne javanica [3]) | EC50 (Meloidogyne incognita [4])
1 | CCCCCCCCC(C)=O [2-DECANONE] | 235 µg/mL (≈ 1500 µM) | 55.9 µg/mL (≈ 358 µM) | > 500 µg/mL | 55.6 µg/mL (≈ 356 µM)
2 | CCCCCCCCCCC(C)=O [2-DODECANONE] | > 500 µg/mL | 59.9 µg/mL (≈ 325 µM) | > 500 µg/mL | 33.8 µg/mL (≈ 183 µM)
3 | CCCCCCCC(C)O (stereo not drawn) [2-NONANOL] | 130 µg/mL (≈ 899 µM) | 137 µg/mL (≈ 950 µM) | 178 µg/mL (≈ 1230 µM) | 108 µg/mL (≈ 746 µM)
4 | CCCCCCCC(C)=O [2-NONANONE] | 279 µg/mL (≈ 1960 µM) | 119 µg/mL (≈ 837 µM) | 357 µg/mL (≈ 2510 µM) | 118 µg/mL (≈ 832 µM)
5 | CCCCCCCCCCCC(C)=O [2-TRIDECANONE] | > 500 µg/mL | 200 µg/mL (≈ 1010 µM) | > 500 µg/mL | 204 µg/mL (≈ 1030 µM)
6 | CCCCCCCCCC(C)=O [METHYL NONYL KETONE] | > 500 µg/mL | 22.5 µg/mL (≈ 132 µM) | > 500 µg/mL | 20.6 µg/mL (≈ 121 µM)
7 | CCCCCCCCOC(C)=O [OCTYL ACETATE] | 61.6 µg/mL | 61.4 µg/mL | 111 µg/mL | 37.3 µg/mL
